What all share (conditions): stereoisomer not certain
The target of assay [1] is T1, OR52D1 (Homo sapiens) (UniProt Q9H346).
T1 sequence (whole entry): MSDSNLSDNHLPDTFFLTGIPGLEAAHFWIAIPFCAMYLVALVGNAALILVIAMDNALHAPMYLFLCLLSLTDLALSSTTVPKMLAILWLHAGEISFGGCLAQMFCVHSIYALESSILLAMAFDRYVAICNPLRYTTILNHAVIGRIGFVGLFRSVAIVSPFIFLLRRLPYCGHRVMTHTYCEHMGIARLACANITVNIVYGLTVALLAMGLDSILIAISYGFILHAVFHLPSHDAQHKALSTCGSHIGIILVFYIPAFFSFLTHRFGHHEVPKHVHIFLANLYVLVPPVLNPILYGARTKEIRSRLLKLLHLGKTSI
The gist of the method:
(§1)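 Whether a receptor–molecule pair is responsive (active) rests on the original authors' judgment that its measured signal was statistically different from baseline. Pairs without that judgment are non-responsive (inactive). Sources used varied assay methods, commonly transient luciferase assays in mammalian cell lines.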

Assay [2] deals with OR52E1 (Homo sapiens) (UniProt Q8NGJ3). The gist of the method: as §1
Assay [3] concerns the target OR52E2 (Homo sapiens) (UniProt Q8NGJ4). The gist of the method: as §1
In assay [4] the target is OR52E4 (Homo sapiens) (UniProt Q8NGH9). The gist of the method:
as §1

Assay [5] concerns the target OR52E5 (Homo sapiens) (UniProt Q8NH55). The gist of the method: as §1
Assay [6] deals with OR52E6 (Homo sapiens) (UniProt Q96RD3). The gist of the method: as §1
For assay [7], the target named is OR52I1 (Homo sapiens) (UniProt Q8NGK6). The gist of the method:
as §1

Assay [8] addresses OR52I2 (Homo sapiens) (UniProt Q8NH67). The gist of the method: as §1
Assay [9] addresses OR52J3 (Homo sapiens) (UniProt Q8NH60). The gist of the method:
as §1

Assay [10] addresses OR52K1 (Homo sapiens) (UniProt Q8NGK4). The gist of the method: as §1
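Also: active if original authors judged signal statistically different from baseline.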

OR52J3 (Homo sapiens), sequence (Q8NH60 whole entry): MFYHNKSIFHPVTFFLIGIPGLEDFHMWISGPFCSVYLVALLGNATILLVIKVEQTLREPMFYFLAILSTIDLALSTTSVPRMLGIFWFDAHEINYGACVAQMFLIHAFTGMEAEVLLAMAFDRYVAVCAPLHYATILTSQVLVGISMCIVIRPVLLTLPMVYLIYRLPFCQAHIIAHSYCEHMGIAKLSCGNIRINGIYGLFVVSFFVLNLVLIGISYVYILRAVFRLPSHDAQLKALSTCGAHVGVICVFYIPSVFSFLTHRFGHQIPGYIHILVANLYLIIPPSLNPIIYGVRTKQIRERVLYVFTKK
OR52E2 (Homo sapiens), sequence (Q8NGJ4 whole entry): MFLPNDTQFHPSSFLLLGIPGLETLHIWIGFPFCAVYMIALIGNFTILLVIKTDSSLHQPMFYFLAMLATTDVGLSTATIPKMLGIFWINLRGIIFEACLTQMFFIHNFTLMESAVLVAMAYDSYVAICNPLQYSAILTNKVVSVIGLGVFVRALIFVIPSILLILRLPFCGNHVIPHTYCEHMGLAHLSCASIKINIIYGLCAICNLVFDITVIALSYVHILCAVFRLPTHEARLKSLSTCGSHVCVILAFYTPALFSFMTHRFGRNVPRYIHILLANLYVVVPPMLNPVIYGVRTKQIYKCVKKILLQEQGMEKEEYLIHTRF
OR52E4 (Homo sapiens), sequence (Q8NGH9 whole entry): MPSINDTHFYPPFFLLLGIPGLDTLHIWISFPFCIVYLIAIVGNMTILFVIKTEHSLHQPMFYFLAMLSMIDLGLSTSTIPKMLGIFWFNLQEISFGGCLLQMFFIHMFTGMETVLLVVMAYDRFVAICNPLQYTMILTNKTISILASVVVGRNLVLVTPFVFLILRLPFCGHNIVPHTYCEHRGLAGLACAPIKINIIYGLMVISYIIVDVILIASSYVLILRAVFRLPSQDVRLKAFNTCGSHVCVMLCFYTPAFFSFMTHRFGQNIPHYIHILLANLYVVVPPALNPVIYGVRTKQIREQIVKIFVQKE
OR52I1 (Homo sapiens), sequence (Q8NGK6 whole entry): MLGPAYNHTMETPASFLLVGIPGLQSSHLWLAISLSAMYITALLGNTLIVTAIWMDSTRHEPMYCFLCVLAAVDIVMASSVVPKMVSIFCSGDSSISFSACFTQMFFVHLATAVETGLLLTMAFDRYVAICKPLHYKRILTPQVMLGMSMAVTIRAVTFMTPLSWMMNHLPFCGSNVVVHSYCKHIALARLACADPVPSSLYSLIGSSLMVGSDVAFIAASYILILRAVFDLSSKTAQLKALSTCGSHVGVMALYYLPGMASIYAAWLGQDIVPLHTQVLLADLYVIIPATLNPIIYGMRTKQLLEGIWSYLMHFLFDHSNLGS
OR52E1 (Homo sapiens), sequence (Q8NGJ3 whole entry): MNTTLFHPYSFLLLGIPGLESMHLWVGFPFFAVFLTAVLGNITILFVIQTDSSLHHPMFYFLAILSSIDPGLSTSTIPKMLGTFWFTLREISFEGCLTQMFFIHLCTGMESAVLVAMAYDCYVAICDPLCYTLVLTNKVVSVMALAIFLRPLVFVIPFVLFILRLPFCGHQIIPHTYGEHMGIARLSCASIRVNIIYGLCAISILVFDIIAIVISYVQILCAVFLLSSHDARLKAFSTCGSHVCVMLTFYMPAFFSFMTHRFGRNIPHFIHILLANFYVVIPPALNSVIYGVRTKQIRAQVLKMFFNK
OR52K1 (Homo sapiens), sequence (Q8NGK4 whole entry): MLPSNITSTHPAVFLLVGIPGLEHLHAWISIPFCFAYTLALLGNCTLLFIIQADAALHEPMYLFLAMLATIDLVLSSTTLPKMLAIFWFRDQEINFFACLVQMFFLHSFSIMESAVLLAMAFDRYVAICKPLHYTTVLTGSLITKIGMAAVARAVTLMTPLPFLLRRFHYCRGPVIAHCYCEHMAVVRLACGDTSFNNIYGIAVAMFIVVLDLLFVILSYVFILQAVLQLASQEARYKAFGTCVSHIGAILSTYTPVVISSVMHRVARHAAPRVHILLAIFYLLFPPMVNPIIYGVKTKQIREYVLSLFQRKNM
OR52I2 (Homo sapiens), sequence (Q8NH67 whole entry): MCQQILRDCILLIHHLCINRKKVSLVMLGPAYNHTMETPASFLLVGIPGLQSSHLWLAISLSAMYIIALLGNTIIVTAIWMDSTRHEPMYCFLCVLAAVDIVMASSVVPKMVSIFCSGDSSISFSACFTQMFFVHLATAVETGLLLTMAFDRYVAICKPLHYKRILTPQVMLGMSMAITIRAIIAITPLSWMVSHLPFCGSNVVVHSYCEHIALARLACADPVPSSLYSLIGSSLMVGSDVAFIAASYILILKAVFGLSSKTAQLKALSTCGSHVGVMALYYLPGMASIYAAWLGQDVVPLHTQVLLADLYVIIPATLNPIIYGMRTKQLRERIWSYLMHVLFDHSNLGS
OR52E6 (Homo sapiens), sequence (Q96RD3 whole entry): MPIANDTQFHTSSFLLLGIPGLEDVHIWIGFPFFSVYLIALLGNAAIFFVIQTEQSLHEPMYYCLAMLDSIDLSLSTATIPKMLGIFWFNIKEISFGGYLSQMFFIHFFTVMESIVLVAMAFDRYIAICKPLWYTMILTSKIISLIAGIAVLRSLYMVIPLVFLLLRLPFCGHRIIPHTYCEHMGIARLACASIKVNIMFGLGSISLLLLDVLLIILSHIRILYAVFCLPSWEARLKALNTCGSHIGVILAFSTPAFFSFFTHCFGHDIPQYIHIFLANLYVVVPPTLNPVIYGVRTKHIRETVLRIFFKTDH
OR52E5 (Homo sapiens), sequence (Q8NH55 whole entry): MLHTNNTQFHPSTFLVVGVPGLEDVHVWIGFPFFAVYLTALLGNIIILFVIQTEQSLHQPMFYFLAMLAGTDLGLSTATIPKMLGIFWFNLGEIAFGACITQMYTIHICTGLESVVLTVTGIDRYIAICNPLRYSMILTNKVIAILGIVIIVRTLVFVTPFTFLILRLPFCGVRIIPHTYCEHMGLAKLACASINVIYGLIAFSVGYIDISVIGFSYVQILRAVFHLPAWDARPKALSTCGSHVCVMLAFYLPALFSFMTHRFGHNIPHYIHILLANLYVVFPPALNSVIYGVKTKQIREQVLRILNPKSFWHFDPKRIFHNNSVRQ

Turning to `C=CCc1ccc(OC)cc1`, the “odorant receptor agonist call” value in [1] is “active”.

Take `Cc1c([N+](=O)[O-])c(C)c([N+](=O)[O-])c(C(C)(C)C)c1[N+](=O)[O-]`: the “odorant receptor agonist call” value in [1], in assay [2], in [3], in [4], in [5] and in [6] was “inactive” in each case. The “odorant receptor agonist call” value in [7], in assay [8], in [9] and in [10] was “inactive” in each case.

As for `CC(C=O)Cc1ccc2c(c1)OCO2` (configuration not stated), in assay [1], the “odorant receptor agonist call” value was “active”.

`COc1ccc(C=O)cc1`: the “odorant receptor agonist call” value in [1] is “active”.

Turning to `C=CCOC(=O)Cc1ccccc1`, the “odorant receptor agonist call” value in assay [1], in assay [2], in assay [3], in assay [4], in [6] and in assay [7] was “inactive” in each case. Moreover, the “odorant receptor agonist call” value in assay [8], in assay [9] and in [10] was “inactive” each time.

For `c1ccncc1`, in assay [1], the “odorant receptor agonist call” value is “inactive”.

Regarding `O=Cc1ccccc1`, in [1], the “odorant receptor agonist call” value is “active”.

On to `CC(=O)CCc1ccc2c(c1)OCO2`, for which the “odorant receptor agonist call” value in assay [1] was “inactive”.

With `C=CCc1ccc2c(c1)OCO2`, in [1], the “odorant receptor agonist call” value is “inactive”.

For the molecule `O=CC=Cc1ccccc1`, the “odorant receptor agonist call” value in [1] is “active”.
